This note sets out measurements from ChEMBL document CHEMBL1134455, “Synthesis and evaluation of 4-fluoro-8-substituted-2,3,4,5-tetrahydro-1H-2-benzazapines as selective inhibitors of phenylethanolamine N-methyltransferase versus the alpha(2)-adrenoceptor” (J Med Chem, 2001).

Test [1] can be described thus: Selectivity ratio (alpha2/PNMT).
The target of test [2] is T1, Adrenergic receptor alpha-2 (Rattus norvegicus, UniProt P22086+P19328+P22909).
T1 sequence (P22086 whole entry): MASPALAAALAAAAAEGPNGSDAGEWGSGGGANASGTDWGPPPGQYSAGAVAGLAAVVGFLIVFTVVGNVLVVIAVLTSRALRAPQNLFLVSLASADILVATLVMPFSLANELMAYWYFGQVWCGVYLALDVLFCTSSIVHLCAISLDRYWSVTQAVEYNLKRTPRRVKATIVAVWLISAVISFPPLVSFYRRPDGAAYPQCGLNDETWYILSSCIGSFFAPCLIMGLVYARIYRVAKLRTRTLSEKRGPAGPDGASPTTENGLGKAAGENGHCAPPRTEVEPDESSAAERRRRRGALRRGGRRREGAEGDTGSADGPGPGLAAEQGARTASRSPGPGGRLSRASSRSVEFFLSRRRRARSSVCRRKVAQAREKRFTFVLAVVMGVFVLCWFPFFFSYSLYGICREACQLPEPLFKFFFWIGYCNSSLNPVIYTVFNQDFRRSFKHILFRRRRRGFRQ
T1 sequence (P19328 whole entry): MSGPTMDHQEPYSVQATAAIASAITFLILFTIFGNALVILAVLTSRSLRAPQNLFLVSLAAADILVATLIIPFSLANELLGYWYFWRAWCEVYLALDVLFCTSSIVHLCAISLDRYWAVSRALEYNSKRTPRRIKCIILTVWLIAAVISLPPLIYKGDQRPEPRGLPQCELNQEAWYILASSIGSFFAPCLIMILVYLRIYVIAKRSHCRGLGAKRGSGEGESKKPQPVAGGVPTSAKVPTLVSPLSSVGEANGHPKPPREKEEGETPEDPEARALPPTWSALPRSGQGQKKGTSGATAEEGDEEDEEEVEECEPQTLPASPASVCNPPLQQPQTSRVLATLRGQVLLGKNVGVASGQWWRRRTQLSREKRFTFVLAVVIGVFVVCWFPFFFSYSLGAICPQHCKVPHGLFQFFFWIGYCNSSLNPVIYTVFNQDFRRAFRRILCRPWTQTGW
T1 sequence (P22909 whole entry): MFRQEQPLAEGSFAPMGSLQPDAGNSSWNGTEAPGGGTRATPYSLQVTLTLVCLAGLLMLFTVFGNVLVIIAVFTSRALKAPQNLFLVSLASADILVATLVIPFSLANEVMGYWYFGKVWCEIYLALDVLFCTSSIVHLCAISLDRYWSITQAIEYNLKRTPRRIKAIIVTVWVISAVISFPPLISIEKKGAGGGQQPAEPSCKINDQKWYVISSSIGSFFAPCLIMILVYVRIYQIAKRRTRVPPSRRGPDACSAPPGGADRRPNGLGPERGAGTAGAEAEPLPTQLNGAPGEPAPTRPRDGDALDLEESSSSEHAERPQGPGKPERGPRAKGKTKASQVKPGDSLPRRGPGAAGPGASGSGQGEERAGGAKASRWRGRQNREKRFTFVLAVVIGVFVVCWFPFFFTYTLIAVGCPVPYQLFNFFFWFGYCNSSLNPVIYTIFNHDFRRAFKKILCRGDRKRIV
As to the kind of experiment: Binding affinity to alpha-2 adrenergic receptor by displacement of [3H]clonidine. The test is classed as protein assay. Summed up: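 Male Sprague Dawley rat cortex homogenized, washed thrice by centrifugation in 50 mM Tris/HCl pH 7.7. Incubated with [3H]clonidine (final 2.0 nM) and varied inhibitor concentrations, 25 °C 30 min; GF/B filtration, scintillation counting. Nonspecific binding with 2 uM phentolamine. IC50 by log-probit analysis, converted to Ki via Cheng–Prusoff (Hill coefficients near one).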
In general terms: Loss of bound radioactivity is the signal in a displacement assay; it reports binding, not function.

Test [3] addresses T2, Phenylethanolamine N-methyltransferase (Bos taurus, UniProt P10938).
T2 sequence (P10938 whole entry): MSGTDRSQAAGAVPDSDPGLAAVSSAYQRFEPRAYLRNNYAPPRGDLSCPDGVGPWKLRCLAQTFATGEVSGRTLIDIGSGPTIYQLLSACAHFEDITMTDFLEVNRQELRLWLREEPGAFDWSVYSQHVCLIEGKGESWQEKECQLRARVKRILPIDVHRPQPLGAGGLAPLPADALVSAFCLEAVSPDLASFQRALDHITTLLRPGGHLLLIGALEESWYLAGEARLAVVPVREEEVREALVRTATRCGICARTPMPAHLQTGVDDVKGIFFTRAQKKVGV
As to the kind of experiment: Ability to inhibit phenylethanolamine N-methyl-transferase (PNMT).

`FCC1Cc2ccc(Br)cc2CN1` (stereo not given): in test [1], the Selectivity was determined as 10.
As a reminder, the Ki is the equilibrium dissociation constant of an inhibitor or competing ligand from its target. Read a low Ki as a stronger hold on the target. On to `O=[N+]([O-])c1ccc2c(c1)CNCC(O)C2` (stereo not given), for which the Selectivity in test [1] came out at 130. Moreover, the figures for the Ki in test [2] and in test [3] were 680000 nM and 5300 nM, respectively.
The corresponding values for `FC1CNCc2cc(Br)ccc2C1` (stereo not given) are 130, 49000 nM and 390 nM.
For `O=[N+]([O-])c1ccc2c(c1)CNCC2CF` (stereo not given), the Selectivity in test [1] was 17. Moreover, the values for the Ki in test [2] and in test [3] were 35000 nM and 2100 nM, respectively.
Take `O=[N+]([O-])c1ccc2c(c1)CNC(CF)C2` (stereo not given): the Selectivity in test [1] is 140.
The same measure, in the same setting: with `Clc1ccc2c(c1Cl)CNCC2` the figure was 0.095.
`N#Cc1ccc2c(c1)CNCC(F)C2` (stereo not given): the Selectivity in test [1] worked out at 77. Moreover, the Ki in test [2] came out at 100000 nM; in test [3], 1300 nM.
On to `NS(=O)(=O)c1ccc2c(c1)CNC(CF)C2` (stereo not given), for which the Selectivity in test [1] amounted to 1000.
With `FC1CNCc2ccccc2C1` (stereo not given), in test [1], the Selectivity was 47. In addition, the Ki was found to be 93000 nM in test [2] and 2000 nM in test [3].
In the case of `N#Cc1ccc2c(c1)CNC(CF)C2` (stereo not given), in test [1], the Selectivity amounted to 420.
Same read-out and setting: with `NS(=O)(=O)c1ccc2c(c1)CNC(CO)C2` (stereo not given) the figure was 4100.
On to `O=[N+]([O-])c1ccc2c(c1)CNCC(F)C2` (stereo not given), for which, in test [1], the Selectivity worked out at 940. Besides, the Ki in test [2] worked out at 510000 nM; in test [3], 540 nM.
In the case of `COc1ccc2c3c([nH]c2c1)C=NCC3`, the Selectivity in test [1] amounted to 4.4.
